The text below walks through data of publication PMC8553517 (ACS infectious diseases, 2021).

By IC50 is commonly meant the concentration that gives 50% inhibition. Usually share remaining stands for the share of the starting amount still present when the sample was taken. A high value points to less turnover.

“And” between values parts separate entries of the source, which are not always exact repeats. Identical values can stand only once.

The subject of series [1] is intracellular L. donovani. Briefly: L. donovani-infected macrophage assay. It counts as cell-based, Leishmania donovani. Particulars: Leishmania donovani, Macrophage, read-out: IC50 against L. donovani.
A further series has as its system J774 macrophages. As to the kind of experiment: J774 macrophage toxicity assay. The series is classed as cell-based, mouse. Particulars: for IC50: Mus musculus, J774, read-out: IC50 against J774 macrophages.
In another series the test system is HepG2 cells. As to the kind of experiment: HepG2 toxicity assay. It counts as cell-based. Particulars: for IC50: Homo sapiens, HepG2, 72 h, read-out: IC50 against HepG2.
For series [2], the target named is recombinant L. donovani CYP51 (Leishmania donovani, UniProt A0A3S7WRS7). Briefly: Fluorescence-based L. donovani CYP51 inhibition assay. It counts as biochemical.
For the next series, the system named is L. donovani CYP51. As to the kind of experiment: L. donovani CYP51 ligand binding spectra. Particulars: titration of CYP51; absorbance maximum 431 nm, minimum 412–413 nm. Details: species or system Leishmania donovani. The essentials:
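Purified N-terminally truncated L. donovani CYP51 (CYP51-32c, His-tagged; purity by SDS-PAGE/anti-His Western blot, CO-difference spectra) at 0.5 µM, titrated in 30 mM potassium phosphate pH 7.4 with 0.1 mM EDTA and 20% glycerol. […], and sample-minus-reference difference spectra were recorded.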

Another series has as its target recombinant human CYP3A4 (Homo sapiens, UniProt P08684). Briefly: Inhibition of recombinant human CYP3A4. It counts as in vitro ADME.
The subject of series [3] is L. donovani-infected female BALB/c mice. As to the kind of experiment: Murine visceral leishmaniasis model. Particulars: for Reduction in liver parasitemia: three days after final dose. It counts as in vivo. Put shortly:
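Female BALB/c mice infected with L. donovani; groups of four. Dosing by oral gavage for 5 consecutive days, starting one week post-infection. Test compound was given at 75 or 37.5 mg/kg/day in 50% PEG400/50% water. Reference drug miltefosine was given at 10 mg/kg/day in water. The vehicle control group received PEG-400. Liver parasitemia was determined three days after the final dose, reported as percent reduction (mean ± S.E.M.).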

Series [4] can be described thus: Microsomal stability, human liver microsomes. It counts as in vitro ADME.

recombinant human CYP3A4, sequence (P08684 whole entry): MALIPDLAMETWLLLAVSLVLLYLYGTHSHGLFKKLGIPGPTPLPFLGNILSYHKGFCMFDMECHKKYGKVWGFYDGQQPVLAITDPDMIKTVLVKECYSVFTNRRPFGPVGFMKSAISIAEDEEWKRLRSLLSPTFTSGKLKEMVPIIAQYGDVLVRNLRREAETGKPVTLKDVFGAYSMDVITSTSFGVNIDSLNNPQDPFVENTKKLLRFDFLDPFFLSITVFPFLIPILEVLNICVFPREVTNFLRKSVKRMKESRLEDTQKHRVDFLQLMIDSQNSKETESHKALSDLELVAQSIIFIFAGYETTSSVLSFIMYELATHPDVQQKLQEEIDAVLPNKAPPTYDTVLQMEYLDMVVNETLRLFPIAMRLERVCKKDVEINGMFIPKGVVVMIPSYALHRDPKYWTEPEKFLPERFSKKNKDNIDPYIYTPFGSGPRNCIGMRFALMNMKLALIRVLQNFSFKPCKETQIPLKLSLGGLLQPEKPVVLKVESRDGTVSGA

On to `CC(C)Oc1cc(OCCCCCCCCn2ccnc2)ccc1NC(=N)c1ccccn1` [Compound 24c, N-(4-((8-(1H-imidazol-1-yl)octyl)oxy)-2-isopropoxyphenyl) picolinimidamide], for which the IC50 turned out to be 530 ± 50 nM in series [1]; 6800 ± 200 nM in the series on J774 macrophages; 12000 ± 2000 nM in the series on HepG2 cells; 330 ± 10 nM in series [2]; 80 ± 9 nM at recombinant human CYP3A4. In addition, the “Selectivity index (IC50 vs. mammalian cell line/IC50 vs. L. donovani)” value in the series with J774 macrophages (J774 macrophages vs. intracellular L. donovani) was found to be 13; in the series on HepG2 cells (HepG2 cells vs. intracellular L. donovani) it was 23. Moreover, the “CYP51 binding spectrum type” value with L. donovani CYP51 is given as “typical Type II binding spectra”. Moreover, the “Reduction in liver parasitemia” value was 17 ± 5% in series [3] (37.5 mg/kg/day × 5 p.o.); 33% and 33 ± 7% in series [3] (75 mg/kg/day × 5 p.o., mean ± S.E.M.).

For the molecule `CCCCCCCCCCCCCCCCOP(=O)([O-])OCC[N+](C)(C)C` [Miltefosine, miltefosine, reference compound], the “Reduction of liver infection” value in series [3] (10 mg/kg/day × 5 p.o.) was 95 ± 2%.

In the case of `N=C(Nc1ccc(OCCCCCCCCn2ccnc2)cc1)c1ccccn1` [Compound 9h, N-(4-((8-(1H-imidazol-1-yl)octyl)oxy)phenyl) picolinimidamide], the IC50 in series [1] is 1000 nM; in the series on J774 macrophages, 11000 ± 1000 nM; with HepG2 cells it was 12000 ± 3000 nM; in series [2], 360 ± 30 nM; at recombinant human CYP3A4 it was 47 ± 3 nM. In addition, the “CYP51 binding spectrum type” value in the series on L. donovani CYP51 is reported as “typical Type II binding spectra”. The amount remaining at 1 h, 3 μM in series [4] (human, liver microsomes) turned out to be 100%. The “Degradation by human liver microsomes (in words)” value in series [4] (over a period of one hour, substrate 3 μM) is listed as “not degraded”.
